Data: ChEMBL document CHEMBL1135657, “Novel dual inhibitors of AChE and MAO derived from hydroxy aminoindan and phenethylamine as potential treatment for Alzheimer's disease” (J Med Chem, 2002)

Tests used:
Butyrylcholinesterase [1] = molecular target: T1, Butyrylcholinesterase (Equus caballus, UniProt Q9N1N9); test: In vitro inhibitory concentration against Butyrylcholinesterase of horse serum; value ranges from 0.73-0.77
Outline: (§1)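 Ellman assay followed, with 200 µM butyrylthiocholine as substrate. Runs were in triplicate with four-point dose-response curves. IC50 and fiducial limits came from log concentration versus % inhibition.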

[2] = molecular target: T2, Amine oxidase [flavin-containing] B (Rattus norvegicus, UniProt P19643); test: In vitro inhibitory concentration against Monoamine oxidase B of rat brain homogenates; value ranges from 0.3-1.2; format: tissue-based
T2 sequence (P19643 whole entry): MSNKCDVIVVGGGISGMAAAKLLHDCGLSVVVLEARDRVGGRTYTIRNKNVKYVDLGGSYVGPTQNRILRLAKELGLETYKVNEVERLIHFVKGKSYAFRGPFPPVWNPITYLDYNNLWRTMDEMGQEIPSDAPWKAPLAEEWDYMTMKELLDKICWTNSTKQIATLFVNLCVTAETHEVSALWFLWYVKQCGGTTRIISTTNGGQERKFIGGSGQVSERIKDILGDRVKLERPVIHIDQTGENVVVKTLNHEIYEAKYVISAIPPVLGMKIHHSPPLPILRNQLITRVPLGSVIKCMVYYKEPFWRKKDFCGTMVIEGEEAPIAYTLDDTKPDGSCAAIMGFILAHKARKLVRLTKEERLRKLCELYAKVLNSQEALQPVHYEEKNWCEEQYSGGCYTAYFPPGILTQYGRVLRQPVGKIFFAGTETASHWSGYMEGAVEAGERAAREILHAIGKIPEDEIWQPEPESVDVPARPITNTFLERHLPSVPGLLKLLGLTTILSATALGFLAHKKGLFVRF

Acetylcholinesterase [3] = molecular target: T3, Acetylcholinesterase (Homo sapiens, UniProt P22303); test: In vitro inhibitory concentration against purified Acetylcholinesterase of human erythrocytes; value ranges from 1.32-2.23
[4] = molecular target: T4, Amine oxidase [flavin-containing] A (Rattus norvegicus, UniProt P21396); test: In vitro inhibitory concentration against Monoamine oxidase A of rat brain homogenates; value ranges from 0.09-0.16; format: tissue-based
T4 sequence (P21396 whole entry): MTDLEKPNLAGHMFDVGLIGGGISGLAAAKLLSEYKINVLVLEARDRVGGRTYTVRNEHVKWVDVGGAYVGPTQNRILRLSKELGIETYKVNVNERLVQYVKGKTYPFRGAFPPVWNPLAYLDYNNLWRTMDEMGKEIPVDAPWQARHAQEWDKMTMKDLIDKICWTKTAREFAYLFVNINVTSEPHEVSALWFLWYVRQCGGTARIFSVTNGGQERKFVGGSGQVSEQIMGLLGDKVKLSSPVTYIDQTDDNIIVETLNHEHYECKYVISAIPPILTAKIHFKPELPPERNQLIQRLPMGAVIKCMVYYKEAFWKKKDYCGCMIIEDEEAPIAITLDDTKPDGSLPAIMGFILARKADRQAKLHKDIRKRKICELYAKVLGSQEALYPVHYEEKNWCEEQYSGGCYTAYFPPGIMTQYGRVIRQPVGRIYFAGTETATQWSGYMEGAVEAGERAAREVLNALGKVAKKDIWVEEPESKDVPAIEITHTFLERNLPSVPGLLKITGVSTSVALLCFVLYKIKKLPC

[5] = molecular target: T4, Amine oxidase [flavin-containing] A; test: In vitro inhibitory concentration against Monoamine oxidase A of rat brain homogenates; value ranges from 4.7-16.8; format: tissue-based
[6] = molecular target: T2, Amine oxidase [flavin-containing] B; test: In vitro inhibitory concentration against Monoamine oxidase B of rat brain homogenates; value ranges from 2.8-8.3; format: tissue-based
[7] = molecular target: T4, Amine oxidase [flavin-containing] A; test: In vitro inhibitory concentration against Monoamine oxidase A of rat brain homogenates; value ranges from 14-340; format: tissue-based
[8] = molecular target: T2, Amine oxidase [flavin-containing] B; test: In vitro inhibitory concentration against Monoamine oxidase B of rat brain homogenates; value ranges from 22-530; format: tissue-based
Acetylcholinesterase [9] = molecular target: T3, Acetylcholinesterase; test: In vitro inhibitory concentration against purified Acetylcholinesterase of human erythrocytes; value ranges from 0.79-0.93
[10] = molecular target: T4, Amine oxidase [flavin-containing] A; test: In vitro inhibitory concentration against Monoamine oxidase A of rat brain homogenates; value ranges from 0.1-0.9; format: tissue-based
[11] = molecular target: T2, Amine oxidase [flavin-containing] B; test: In vitro inhibitory concentration against Monoamine oxidase B of rat brain homogenates; value ranges from 1.5-5.2; format: tissue-based
[12] = molecular target: T2, Amine oxidase [flavin-containing] B; test: In vitro inhibitory concentration against Monoamine oxidase B of rat brain homogenates; value ranges from 0.11-0.57; format: tissue-based
Outline: (§2)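 Rat brain homogenate (in 0.3 M sucrose) as enzyme source; compounds diluted 10⁻²M to 10⁻⁹M in 0.05 M phosphate buffer with 0.15 μM clorgyline; preincubated 60 min at 37 °C, then 10 μM ¹⁴C-phenylethylamine added for 20 min more; stopped with citric acid; metabolites extracted into toluene/ethyl acetate, scintillation counted; activity as % of control, tranylcypromine blank.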

Butyrylcholinesterase [13] = molecular target: T1, Butyrylcholinesterase; test: In vitro inhibitory concentration against Butyrylcholinesterase of horse serum; value ranges from 0.45-1.08; outline: as §1
[14] = molecular target: T4, Amine oxidase [flavin-containing] A; test: In vitro inhibitory concentration against Monoamine oxidase A of rat brain homogenates; value ranges from 0.8-3.7; format: tissue-based
Acetylcholinesterase [15] = molecular target: T3, Acetylcholinesterase; test: In vitro inhibitory concentration against purified Acetylcholinesterase of human erythrocytes; value ranges from 3.69-33.1
[16] = molecular target: T2, Amine oxidase [flavin-containing] B; test: In vitro inhibitory concentration against Monoamine oxidase B of rat brain homogenates; value ranges from 75-200
Acetylcholinesterase [17] = molecular target: T3, Acetylcholinesterase; test: In vitro inhibitory concentration against purified Acetylcholinesterase of human erythrocytes; value ranges from 26.2-5898
Butyrylcholinesterase [18] = molecular target: T1, Butyrylcholinesterase; test: In vitro inhibitory concentration against Butyrylcholinesterase of horse serum; value ranges from 0.28-0.30; outline: as §1
[19] = molecular target: T2, Amine oxidase [flavin-containing] B; test: In vitro inhibitory concentration against Monoamine oxidase B of rat brain homogenates; value ranges from 0.08-0.38; format: tissue-based; outline: as §2
Acetylcholinesterase [20] = molecular target: T3, Acetylcholinesterase; test: In vitro inhibitory concentration against purified Acetylcholinesterase of human erythrocytes; value ranges from 13.6-27.3
Butyrylcholinesterase [21] = molecular target: T1, Butyrylcholinesterase; test: In vitro inhibitory concentration against Butyrylcholinesterase of horse serum; value ranges from 1.19-8.56; outline: as §1
[22] = molecular target: T4, Amine oxidase [flavin-containing] A; test: In vitro inhibitory concentration against Monoamine oxidase A of rat brain homogenates; value ranges from 12.1-17.6; format: tissue-based
Acetylcholinesterase [23] = molecular target: T3, Acetylcholinesterase; test: In vitro inhibitory concentration against purified Acetylcholinesterase of human erythrocytes; value ranges from 12.6-74.0
[24] = molecular target: T4, Amine oxidase [flavin-containing] A; test: In vitro inhibitory concentration against Monoamine oxidase A of rat brain homogenates; value ranges from 1.8-2.5; format: tissue-based
Butyrylcholinesterase [25] = molecular target: T1, Butyrylcholinesterase; test: In vitro inhibitory concentration against Butyrylcholinesterase of horse serum; value ranges from 0.90-0.95; outline: as §1
[26] = molecular target: T2, Amine oxidase [flavin-containing] B; test: In vitro inhibitory concentration against Monoamine oxidase B of rat brain homogenates; value ranges from 9.5-17.2
[27] = molecular target: T4, Amine oxidase [flavin-containing] A; test: In vitro inhibitory concentration against Monoamine oxidase A of rat brain homogenates; value ranges from 2-8; format: tissue-based
Acetylcholinesterase [28] = molecular target: T3, Acetylcholinesterase; test: In vitro inhibitory concentration against purified Acetylcholinesterase of human erythrocytes
Butyrylcholinesterase [29] = molecular target: T1, Butyrylcholinesterase; test: In vitro inhibitory concentration against Butyrylcholinesterase of horse serum; value ranges from 0.21-1.26; outline: as §1
[30] = molecular target: T2, Amine oxidase [flavin-containing] B; test: In vitro inhibitory concentration against Monoamine oxidase B of rat brain homogenates; value ranges from 30-230; format: tissue-based
Acetylcholinesterase [31] = molecular target: T3, Acetylcholinesterase; test: In vitro inhibitory concentration against purified Acetylcholinesterase of human erythrocytes; value ranges from 7.5-19.5
[32] = molecular target: T4, Amine oxidase [flavin-containing] A; test: In vitro inhibitory concentration against Monoamine oxidase A of rat brain homogenates; value ranges from 150-320; format: tissue-based
[33] = molecular target: T4, Amine oxidase [flavin-containing] A; test: In vitro inhibitory concentration against Monoamine oxidase A of rat brain homogenates; value ranges from 370-520; format: tissue-based
Butyrylcholinesterase [34] = molecular target: T1, Butyrylcholinesterase; test: In vitro inhibitory concentration against Butyrylcholinesterase of horse serum; value ranges from 0.16-0.41; outline: as §1
[35] = molecular target: T2, Amine oxidase [flavin-containing] B; test: In vitro inhibitory concentration against Monoamine oxidase B of rat brain homogenates; value ranges from 11-52; format: tissue-based
Acetylcholinesterase [36] = molecular target: T3, Acetylcholinesterase; test: In vitro inhibitory concentration against purified Acetylcholinesterase of human erythrocytes; value ranges from 0.18-0.32
[37] = molecular target: T4, Amine oxidase [flavin-containing] A; test: In vitro inhibitory concentration against Monoamine oxidase A of rat brain homogenates; value ranges from 1.3-5.6; format: tissue-based

T3 sequence (P22303 whole entry): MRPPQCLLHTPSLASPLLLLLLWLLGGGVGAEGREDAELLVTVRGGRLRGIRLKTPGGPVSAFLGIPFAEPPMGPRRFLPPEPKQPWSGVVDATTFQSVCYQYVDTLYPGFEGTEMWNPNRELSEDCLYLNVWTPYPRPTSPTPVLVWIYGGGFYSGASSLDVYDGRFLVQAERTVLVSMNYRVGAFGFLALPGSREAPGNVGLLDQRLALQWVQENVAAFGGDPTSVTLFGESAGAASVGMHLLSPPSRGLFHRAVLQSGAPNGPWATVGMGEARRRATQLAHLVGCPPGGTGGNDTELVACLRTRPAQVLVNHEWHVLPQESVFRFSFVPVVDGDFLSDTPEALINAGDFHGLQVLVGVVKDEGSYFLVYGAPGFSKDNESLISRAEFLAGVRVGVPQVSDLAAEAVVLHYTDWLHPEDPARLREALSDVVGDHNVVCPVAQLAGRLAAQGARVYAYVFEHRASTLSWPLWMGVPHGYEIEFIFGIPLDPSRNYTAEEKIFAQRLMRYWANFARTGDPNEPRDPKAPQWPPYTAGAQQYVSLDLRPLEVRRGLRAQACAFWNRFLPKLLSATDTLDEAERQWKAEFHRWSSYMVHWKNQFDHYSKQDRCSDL
T1 sequence (Q9N1N9 whole entry): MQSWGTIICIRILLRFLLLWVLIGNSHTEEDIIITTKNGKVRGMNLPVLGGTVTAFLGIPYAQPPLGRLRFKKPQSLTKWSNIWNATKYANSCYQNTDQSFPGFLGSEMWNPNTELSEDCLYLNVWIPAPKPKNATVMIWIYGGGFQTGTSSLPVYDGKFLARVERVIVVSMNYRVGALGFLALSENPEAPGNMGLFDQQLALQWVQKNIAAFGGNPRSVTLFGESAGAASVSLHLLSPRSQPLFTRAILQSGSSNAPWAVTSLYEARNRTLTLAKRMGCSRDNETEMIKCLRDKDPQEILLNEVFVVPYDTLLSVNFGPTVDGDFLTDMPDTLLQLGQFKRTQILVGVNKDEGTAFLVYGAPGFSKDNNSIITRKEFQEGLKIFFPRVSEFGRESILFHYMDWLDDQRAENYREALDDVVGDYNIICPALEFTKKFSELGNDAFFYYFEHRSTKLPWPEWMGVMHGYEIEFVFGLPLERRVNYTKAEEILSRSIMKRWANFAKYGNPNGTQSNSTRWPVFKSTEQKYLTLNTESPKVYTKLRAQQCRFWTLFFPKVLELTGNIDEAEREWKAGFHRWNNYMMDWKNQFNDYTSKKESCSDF

C#CCN(C)C(C)Cc1cccc(OC(=O)N(C)C)c1 (configuration not stated)
IC50 (Butyrylcholinesterase [1]): 0.75 µM
IC50 [2]: 0.8 µM
IC50 (Acetylcholinesterase [3]): 1.64 µM
IC50 [4]: 0.12 µM

C#CCN(C)C(C)Cc1cccc(O)c1 (configuration not stated)
IC50 [5]: 8.9 µM
IC50 [6]: 4.8 µM

C#CCNCCc1cccc(O)c1
IC50 [7]: 67 µM
IC50 [8]: 107 µM

C#CCN(C)CCc1cccc(OC(=O)N(C)C)c1
IC50 (Acetylcholinesterase [9]): 0.85 µM
IC50 [10]: 0.3 µM
IC50 [11]: 2.8 µM

C#CCN(C)C(C)Cc1cccc(OC(=O)N(C)C2CCCCC2)c1 (configuration not stated)
IC50 [12]: 0.24 µM
IC50 (Butyrylcholinesterase [13]): 0.67 µM
IC50 [14]: 1.7 µM
IC50 (Acetylcholinesterase [15]): 8.67 µM

C#CCNC1CCc2ccc(OC(=O)N(C)CC)cc2C1 (configuration not stated)
IC50 [16]: 120 µM
IC50 (Acetylcholinesterase [17]): 204 µM
IC50 (Butyrylcholinesterase [18]): 0.29 µM

C#CCNC(C)Cc1cccc(OC(=O)N(C)CCC)c1 (configuration not stated)
IC50 [19]: 0.17 µM
IC50 (Acetylcholinesterase [20]): 19.1 µM
IC50 (Butyrylcholinesterase [21]): 2.07 µM
IC50 [22]: 14.6 µM

C#CCNC(C)Cc1cccc(OC(=O)N(C)CC)c1 (configuration not stated)
IC50 (Acetylcholinesterase [23]): 33.9 µM
IC50 [24]: 2.1 µM
IC50 (Butyrylcholinesterase [25]): 0.93 µM
IC50 [26]: 12.8 µM

C#CCN(C)[C@@H]1CCc2ccc(OC(=O)N(C)CC)cc21
IC50 [27]: 4 µM
IC50 (Acetylcholinesterase [28]): 1200 µM
IC50 (Butyrylcholinesterase [29]): 0.55 µM

C#CCN[C@@H]1CCc2ccc(OC(=O)N(C)CCCC)cc21
IC50 [30]: 150 µM
IC50 (Acetylcholinesterase [31]): 11.6 µM
IC50 [32]: 220 µM

C#CCN[C@H]1CCc2ccc(O)cc21
IC50 [33]: 440 µM

C#CCNCCc1cccc(OC(=O)N(C)C)c1
IC50 (Butyrylcholinesterase [34]): 0.21 µM
IC50 [35]: 24 µM
IC50 (Acetylcholinesterase [36]): 0.22 µM
IC50 [37]: 2.7 µM
